Compound activity from PubChem.
This is a sample that favours compounds with a hit; in the whole collection about 2.9% have one here.
TRPC4 act = TRPC4 (mouse) channel activation; Q9QUQ5; HEK293 TRPC4beta/mu-opioid, Fluo4 calcium fluorescence; active compounds read high; B-score at 10 µM; 310,000 tested, 0.49% active; AID 2237;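 active = B-score above 5 SD of library B-scores, and initial fluorescence ratio not above library mean plus 5 SD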;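 also: positive B-score marks a calcium rise read as TRPC4 activation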
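Technique: kinetic Fluo4 calcium fluorescence; Test system: TRPC4beta and mu-opioid receptor HEK293 stable cells; Measure: B-scored integrated calcium fluorescence ratio; Benchmarks: low control buffer alone, high control maximal DAMGO; Schedule: 45 min room-temperature Fluo4 loading, 110 s read.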
TRPC4 potent = allosteric potentiators of mouse TRPC4 channel. Q9QUQ5. 310,000 tested, 0.42% active. AID 2227. B-score at 10 µM. HEK293 TRPC4beta/mu-opioid, DAMGO EC20, Fluo-4 Ca2+ flux; active compounds read high;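 active = B-score of calcium response area above 5 SD of library B-scores, with initial fluorescence ratio within 5 SD of library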;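 also: B-score of integrated fluorescence ratio over time as area under calcium response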
TRPC4 block = TRPC4 (mouse) channel inhibition | Q9QUQ5 | HEK293 TRPC4beta/mu-opioid, DAMGO-evoked Fluo4 calcium flux; active compounds read low | B-score at 10 µM | 300,000 tested, 0.39% active | AID 2247;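 active = B-score over 3 SD under the library average, no early fluorescence shift, positive overall ratio signal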
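Material: HEK293 cells with stable TRPC4beta plus mu-opioid receptor expression; probe or stimulus: DAMGO in two steps, submaximal then maximal; technique: Fluo4 calcium fluorescence by kinetic imaging, 5 s 1 Hz baseline; measure: integrated fluorescence ratio relative to baseline, converted to per-well B score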
TRPC6 activator = activators of mouse TRPC6 channel; Q61143; HEK293-TRPC6 membrane potential dye fluorescence; active compounds read high; B-score at 10 µM; 310,000 tested, 0.13% active; AID 2550;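 active = B-score of the integrated fluorescence ratio above library mean plus 3 SD, and starting fluorescence ratio within library mean plus 5 SD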;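 also: higher score means more depolarization so channel activation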
Kir21 inh = Kir2.1 (mouse) channel inhibition; AID 1672; P35561; 310,000 tested, 0.85% active; B-score at 10 µM; HEK293-Kir2.1, FluxOR thallium flux fluorescence; active compounds read low;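 active = fluorescence ratio B-score at or below minus 3 SD of library scores, with starting-brightness B-score within 2 SD, cut at about -4.2 in these data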;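 also: channel flux triggered by added potassium and thallium sulfate stimulus; B-score of peak minus minimum fluorescence over baseline after thallium stimulus; more negative B-score means stronger Kir2.1 block with less thallium influx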
TRPC6 inhibitor = inhibitors of mouse TRPC6 channel | AID 2553 | B-score at 10 µM | HEK293-TRPC6, membrane potential dye, ACh-evoked depolarization; active compounds read low | 310,000 tested, 1.1% active | Q61143;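 active = B-score under library mean minus 3 SD, initial fluorescence not abnormally high, positive integrated signal ratio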;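 also: B-score derived from integrated fluorescence ratio over the kinetic read; more negative B-score means stronger inhibition of depolarization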
* marks the source's active call; other numbers are inactive results; i = inactive; . = no result given.

SMILES	TRPC4 act	TRPC4 potent	TRPC4 block	TRPC6 activator	Kir21 inh	TRPC6 inhibitor
CCOC(=O)c1cn(Cc2ccccc2)c2cc(C)nn2c1=O	i	i	i	i	0.74	i
O=C(c1c[nH]c2ccccc12)N1CCN(Cc2ccccc2)CC1	i	i	i	i	-1.9	i
CCOc1ccc(NC(=O)NCCCCc2ccccc2)cc1	i	i	i	i	-1.3	i
CCCN1CCC(NC(=O)Cc2cccc(C)c2)CC1	89*	i	i	i	1.8	i
Cc1cc(C)n2nc(-c3cccnc3)nc2n1	i	i	i	i	-0.07	i
c1ccc(C2(CNc3ccccn3)CCCC2)cc1	i	i	i	i	-4.4*	i
COc1cc(CNC2CCCC2)cc(Cl)c1OCc1ccccc1Cl	i	i	i	i	-9.3*	i
COC(=O)C1=C(C)N(Cc2ccccc2)C(=NCc2ccccc2)N[C@H]1c1cccc(F)c1	i	i	i	i	-8.8*	i
CN(C(=O)C1CCCO1)c1nnc(-c2ccccn2)s1 (configuration not stated)	i	i	i	i	-1.3	i
COc1ccc(C)cc1NS(=O)(=O)c1cc(C)ccc1C	i	i	i	i	0.73	i
CC(C)Cn1cnc2c(c(-c3ccccc3)c(-c3ccccc3)n2Cc2ccco2)c1=N	i	i	i	i	-9.7*	-5*
CN(C)CCCN(Cc1cc2cc3c(cc2[nH]c1=O)OCO3)C(=S)NCc1ccco1	i	i	-6*	i	-0.75	i
COc1ccc(NC(=S)N2CCc3ccccc3C2)cc1OC	i	i	i	i	-0.02	i
COc1ccccc1CNC(=O)C12CC3CC(CC(C3)C1)C2	i	i	i	i	1.1	i
Cc1cc(C)n(-c2cc(Cl)cc(Cl)c2)c(=O)c1C#N	i	i	i	i	-0.14	i
COc1ccc(NC(=O)N2CCCC2C(=O)NCc2ccc(C)cc2)cc1 (configuration not stated)	i	i	i	i	0.08	i
N=C1/C(=C/c2cccn2Cc2ccc(F)cc2)C(=O)N=C2SC=CN12	i	i	i	i	1.3	i
C#C[C@]1(O)CC[C@H]2[C@@H]3CCC4=C(CCC(=O)C4)[C@H]3CC[C@@]21C	i	i	i	i	-1.5	i
O=C(/C=C/c1ccccc1)NC1CC2CCCC(C1)N2Cc1ccccc1 (configuration not stated)	i	i	i	i	0.67	i
CCOC(=O)c1c(NC(=O)CSc2nc3ccc(C)cc3[nH]2)sc2c1CC(C)(C)NC2(C)C	i	i	i	i	-4.8*	i
CCC(C)CCN1C(Nc2ccccc2)=NC[C@@H]1C (some centres not stated)	i	i	i	i	-0.66	i
c1ccc(CCN=C2CCCc3c2[nH]c2ccccc32)cc1	155*	i	i	i	-12*	i
COc1c(Cl)cc(Cl)cc1CNCCNCCO	i	11*	i	i	1.2	i
O=C(CSc1nc2ccccc2[nH]1)Nc1ccc(F)c(F)c1	i	i	i	i	0.18	i
CCOC(=O)CC(NC(=O)c1cc2cccc(OC)c2oc1=O)c1cccc([N+](=O)[O-])c1 (configuration not stated)	i	i	i	i	0.3	i
SMILES	TRPC4 act	TRPC4 potent	TRPC4 block	TRPC6 activator	Kir21 inh	TRPC6 inhibitor
Cc1ccc(NC(=O)CN2C(=O)c3ccccc3C2=O)nc1	i	i	i	i	-1	i
CCCCS(=O)(=O)N1CCCC(C(=O)NCC2CCCO2)C1 (configuration not stated)	85*	i	i	i	-0.62	i
CCOC(=O)C1=C(C)NC(=O)CC1c1cc2c(cc1[N+](=O)[O-])OCO2 (configuration not stated)	i	i	-7*	i	-0.28	i
Cc1ccccc1CN(C)CC(=O)Nc1ccccc1Oc1ccccc1	i	i	i	i	0.25	i
CC(=O)C1=C(O)C(=O)N(Cc2ccccc2)C1c1ccc([N+](=O)[O-])cc1 (configuration not stated)	i	i	-6*	i	0.03	i
CSCC(C)N1CCC(Oc2cccc(C(=O)NCc3ccccn3)c2)CC1 (configuration not stated)	i	i	i	i	1.2	-5.7*
COc1ccc(NS(=O)(=O)c2csc(C(N)=O)c2)cc1OC	i	16*	i	i	-0.83	i
CS(=O)(=O)C1=C(O)C(=O)N(CCCC(=O)O)C1c1ccccc1F (configuration not stated)	i	i	i	i	1.3	i
Cc1ccc(C(=O)Nc2nc(-c3ccccn3)cs2)o1	i	i	i	i	-2.1	i
CCOc1ccc(NC(=O)c2ccc(CSc3nnc(C)s3)cc2)cc1	i	i	i	i	0	i
N=c1c(C(=O)NCc2ccco2)cc2c(=O)n3ccccc3nc2n1Cc1ccc(Cl)cc1	i	13*	i	i	0.6	i
Cc1cc(C)cc(NC(=O)CNC(c2ccccc2)c2ccccc2)c1	i	i	i	i	0.08	i
NC(N)=NN=C1CCCCCCCCCCC1	49*	i	i	i	-11*	i
CCC(=O)NC(C)C(c1cccs1)N1CCN(c2ccccc2)CC1 (configuration not stated)	119*	i	i	i	-0.84	i
CCNC(=O)CON=C1c2ccccc2-c2ccccc21	i	i	i	i	2.3	i
O=C(C1=C[C@H](c2ccc(C(F)(F)F)cc2)C[C@H](OCCCCO)O1)N1CCN(Cc2ccccc2)CC1	186*	i	i	i	-0.44	i
Cc1ccc(NC(=O)c2cc(S(=O)(=O)N3CCOCC3)ccc2F)c(C)c1	i	i	i	i	1.7	i
CCCN(CCC(=O)Nc1ccccc1F)CC1CC1	i	i	i	i	0.16	i
CCn1c(N2CCN(S(=O)(=O)c3ccc(Cl)cc3)CC2)nc2ccccc21	i	i	i	i	-0.11	i
